According to ChEMBL document CHEMBL1125425, “Synthesis and muscarinic activities of quinuclidin-3-yltriazole and -tetrazole derivatives” (J Med Chem, 1992):

Experiments:
[1] = biological target: Muscarinic acetylcholine receptor; test: In vitro inhibition of [3H]OXO-M binding to Muscarinic receptor from rat cortical homogenates
[2] = biological target: Muscarinic acetylcholine receptor; test: In vitro inhibition of [3H]QNB binding to Muscarinic receptor from rat cortical homogenates
[3] = biological target: Muscarinic acetylcholine receptor; test: Compound was tested in vitro for its binding affinity to muscarinic acetylcholine receptor from rat cortical homogenates using [3H]QNB as radioligand
[4] = biological target: Muscarinic acetylcholine receptor; test: Compound was tested in vitro for its binding affinity to muscarinic acetylcholine receptor from rat cortical homogenates using [3H]OXO-M as radioligand
Method in brief: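 Hooded Lister rat cerebral cortex washed membranes in 50 mM Tris pH 7.7 plus 2 mM MgCl2; 2 nM [3H]oxotremorine-M; nonspecific binding with 10 μM oxotremorine; 37 °C for 30 min; filtration on filters presoaked in 0.05% polyethylenimine, scintillation counting. IC50 is the geometric mean of at least two separate experiments, seven concentrations each.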

[5] = biological target: Muscarinic acetylcholine receptor (Rattus norvegicus) (UniProt P08482+P08483+P08485+P08911+P10980); test: Ratio of IC50(QNB) to IC50(OXO-M) was determined; assay type: protein assay

`Cn1cc(C2CN3CCC2CC3)nn1` (centres undefined) showed an IC50 [1] of 4.6 µM and an IC50 [2] of 53 µM.

With `c1nnn(C2CN3CCC2CC3)n1` (centres undefined) the IC50 [1] was 0.24 µM and the IC50 [2] was 16 µM.

Work on `Cn1ncc(C2CN3CCC2CC3)n1` (centres undefined) yielded an IC50 [1] of 0.048 µM and an IC50 [2] of 4.5 µM.

Work on `c1nnnn1C1CN2CCC1CC2` (centres undefined) yielded an IC50 [3] of 115 µM, an IC50 [4] of 2.3 µM and a Ratio [5] of 49.

In the case of `O=C1CCCN1CC#CCN1CCCC1` [OXOTREMORINE], the IC50 [1] is reported as 0.017 µM and the IC50 [2] is reported as 3.3 µM.

With `Cn1cnc(C2CN3CCC2CC3)n1` (centres undefined) the IC50 [1] was 3.4 µM and the IC50 [2] was 30 µM.

`Cc1ncn(C2CN3CCC2CC3)n1` (centres undefined) gave an IC50 [1] of 0.075 µM and an IC50 [2] of 4.5 µM.

Work on `Cc1nnn(C2CN3CCC2CC3)n1` (centres undefined) yielded an IC50 [3] of 2.8 µM, an IC50 [4] of 0.03 µM and a Ratio [5] of 92.

`Cc1cn(C2CN3CCC2CC3)nn1` (centres undefined) gave an IC50 [1] of 5 µM and an IC50 [2] of 20 µM.

`Cn1nnc(C2CN3CCC2CC3)n1` (centres undefined) gave an IC50 [1] of 0.14 µM and an IC50 [2] of 5.1 µM.

With `C[N+](C)(C)CC#CCN1CCCC1=O.[I-]` [OXOTREMORINE METHIODIDE] the IC50 [3] was 23 µM, the IC50 [4] was 0.013 µM and the Ratio [5] was 1820.

`Cc1cnn(C2CN3CCC2CC3)n1` (centres undefined) gave an IC50 [1] of 0.17 µM and an IC50 [2] of 1.6 µM.

In the case of `c1ncn(C2CN3CCC2CC3)n1` (centres undefined), the IC50 [3] is reported as 28 µM, the IC50 [4] is reported as 0.43 µM and the Ratio [5] is reported as 65.

Work on `Cn1nncc1C1CN2CCC1CC2` (centres undefined) yielded an IC50 [1] of 0.93 µM and an IC50 [2] of 29 µM.

Compound `Cc1cnnn1C1CN2CCC1CC2` (centres undefined) has an IC50 [3] of 33 µM, an IC50 [4] of 6.7 µM and a Ratio [5] of 4.9.

Compound `Cn1nnnc1C1CN2CCC1CC2` (centres undefined) has an IC50 [1] of 6.5 µM and an IC50 [2] of 60 µM.

In the case of `c1nncn1C1CN2CCC1CC2` (centres undefined), the IC50 [1] is reported as 40 µM and the IC50 [2] is reported as 165 µM.
